Converted amounts (≈) assume the structure as drawn. The source made the active and inactive calls. The rule behind the calls is not given here.
Tests used:
Fusarium solani [1] = test: Antimicrobial activity against Fusarium solani at 0.3 uM after 48 hrs by microtiter assay; assay type: functional
In short: (§1)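 96-well microdilution broth assay with conidia (3 × 10^5 conidia/mL, harvested from 7-day PDA cultures and filtered) against F. oxysporum, F. proliferatum and F. solani at 0.3, 3 and 30 µM. Plates were held at 24 ± 1 °C under a 12 h photoperiod. Growth was read at 620 nm at 24, 48 and 72 h and reported as percent inhibition from mean absorbance with standard error.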

Fusarium proliferatum [2] = test: Antimicrobial activity against Fusarium proliferatum at 30 uM after 72 hrs by microtiter assay; assay type: functional; in short: as §1
Fusarium proliferatum [3] = test: Fungistatic activity against Fusarium proliferatum at 30 uM after 72 hrs by microtiter plate assay; assay type: functional, organism-based
In short: (§2)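 Conidia come from 7-day potato dextrose agar cultures, filtered and set photometrically (625 nm) to 3 × 10^5 conidia/mL. They are exposed to compound at 30 µM in 96-well microdilution broth at 24 ± 1 °C under a 12 h photoperiod. After 72 h, 20 µL per well is subcultured on drug-free potato dextrose agar at 28 °C for 3 days. No regrowth is scored fungicidal; regrowth is scored fungistatic.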

Fusarium proliferatum [4] = test: Antimicrobial activity against Fusarium proliferatum at 0.3 uM after 48 hrs by microtiter assay; assay type: functional; in short: as §1
Fusarium oxysporum [5] = test: Fungistatic activity against Fusarium oxysporum at 30 uM after 72 hrs by microtiter plate assay; assay type: functional, organism-based; in short: as §2
Fusarium solani [6] = test: Fungistatic activity against Fusarium solani at 30 uM after 72 hrs by microtiter plate assay; assay type: functional, organism-based; in short: as §2
Fusarium proliferatum [7] = test: Antimicrobial activity against Fusarium proliferatum at 3 uM after 72 hrs by microtiter assay; assay type: functional; in short: as §1
Fusarium oxysporum [8] = test: Antimicrobial activity against Fusarium oxysporum at 30 uM after 48 hrs by microtiter assay; assay type: functional; in short: as §1
Fusarium oxysporum [9] = test: Antimicrobial activity against Fusarium oxysporum at 3 uM after 72 hrs by microtiter assay; assay type: functional; in short: as §1
Fusarium solani [10] = test: Antimicrobial activity against Fusarium solani at 3 uM after 72 hrs by microtiter assay; assay type: functional; in short: as §1
Fusarium solani [11] = test: Antimicrobial activity against Fusarium solani at 3 uM after 48 hrs by microtiter assay; assay type: functional; in short: as §1
Fusarium oxysporum [12] = test: Antimicrobial activity against Fusarium oxysporum at 3 uM after 48 hrs by microtiter assay; assay type: functional; in short: as §1
Fusarium solani [13] = test: Antimicrobial activity against Fusarium solani at 30 uM after 48 hrs by microtiter assay; assay type: functional; in short: as §1
Fusarium oxysporum [14] = test: Antimicrobial activity against Fusarium oxysporum at 0.3 uM after 48 hrs by microtiter assay; assay type: functional; in short: as §1
Fusarium solani [15] = test: Antimicrobial activity against Fusarium solani at 30 uM after 72 hrs by microtiter assay; assay type: functional; in short: as §1
Fusarium oxysporum [16] = test: Antimicrobial activity against Fusarium oxysporum at 30 uM after 72 hrs by microtiter assay; assay type: functional; in short: as §1
Fusarium proliferatum [17] = test: Antimicrobial activity against Fusarium proliferatum at 3 uM after 48 hrs by microtiter assay; assay type: functional; in short: as §1
Fusarium proliferatum [18] = test: Antimicrobial activity against Fusarium proliferatum at 0.3 uM after 72 hrs by microtiter assay; assay type: functional; in short: as §1
Fusarium oxysporum [19] = test: Antimicrobial activity against Fusarium oxysporum at 0.3 uM after 72 hrs by microtiter assay; assay type: functional; in short: as §1
Fusarium solani [20] = test: Antimicrobial activity against Fusarium solani at 0.3 uM after 72 hrs by microtiter assay; assay type: functional; in short: as §1
Fusarium proliferatum [21] = test: Antimicrobial activity against Fusarium proliferatum at 30 uM after 48 hrs by microtiter assay; assay type: functional; in short: as §1
Fusarium solani [22] = test: Fungicidal activity against Fusarium solani at 30 uM after 72 hrs by microtiter assay; assay type: functional, organism-based
In short: (§3)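 After 72 h of microtiter broth exposure at 30 µM, 20 µL from each well was plated onto compound-free potato dextrose agar and incubated 3 days at 28 °C. No regrowth was scored fungicidal; regrowth was scored fungistatic.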

Fusarium proliferatum [23] = test: Fungicidal activity against Fusarium proliferatum at 30 uM after 72 hrs by microtiter plate assay; assay type: functional, organism-based; in short: as §3
[24] = tested on: Mycobacterium intracellulare; test: Antimicrobial activity against Mycobacterium intracellular ATCC 23068; assay type: functional, organism-based
[25] = tested on: Mycobacterium tuberculosis; test: Antibacterial activity against Mycobacterium tuberculosis H37Rv at 16 ug/mL by micro plate alamar blue assay; assay type: functional
In short: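 M. tuberculosis H37Rv ATCC 27294 grown in BACTEC 12B medium; microplate Alamar blue assay (MABA). Primary screen at a single concentration of 16 µg/mL, read as percent inhibition.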

Cryptococcus neoformans = test: Antimicrobial activity against Cryptococcus neoformans ATCC 90113; assay type: functional, organism-based
Aspergillus fumigatus = test: Antimicrobial activity against Aspergillus fumigatus ATCC 90906; assay type: functional, organism-based
Candida albicans = test: Antimicrobial activity against Candida albicans ATCC 90028; assay type: functional, organism-based
[26] = tested on: Mycobacterium tuberculosis; test: Antibacterial activity against Mycobacterium tuberculosis H37Rv by micro plate alamar blue assay; assay type: functional
Fusarium oxysporum [27] = test: Fungicidal activity against Fusarium oxysporum at 30 uM after 72 hrs by microtiter plate assay; assay type: functional, organism-based; in short: as §3
Fusarium proliferatum [28] = test: Antifungal activity against Fusarium proliferatum at 20 ug/mL after 3 days by fluorescence assay; assay type: functional, organism-based
In short: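 Fusarium proliferatum conidia in potato dextrose broth in a tube with the coumarin (DEAC)-labelled probe at 20 µg/mL, held at 24 ± 1 °C. Hyphae and mycelia were viewed at 4, 8, 16, 24, 48 and 72 h by light and epifluorescence microscopy at 400× and 1000×. Conidia were first checked for autofluorescence.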

Escherichia coli = test: Antimicrobial activity against Escherichia coli; assay type: functional, organism-based
Staphylococcus aureus = test: Antimicrobial activity against methicillin-resistant Staphylococcus aureus; assay type: functional, organism-based

SMILES	inhibition at 0.3 µM (Fusarium solani [1])	inhibition at 30 µM (Fusarium proliferatum [2])	inhibition at 0.3 µM (Fusarium proliferatum [4])	Activity (Fusarium oxysporum [5])	inhibition at 3 µM (Fusarium proliferatum [7])	inhibition at 30 µM (Fusarium oxysporum [8])	inhibition at 3 µM (Fusarium oxysporum [9])	inhibition at 3 µM (Fusarium solani [10])	inhibition at 3 µM (Fusarium solani [11])	inhibition at 3 µM (Fusarium oxysporum [12])	inhibition at 30 µM (Fusarium solani [13])	inhibition at 0.3 µM (Fusarium oxysporum [14])	inhibition at 30 µM (Fusarium solani [15])	inhibition at 30 µM (Fusarium oxysporum [16])	inhibition at 3 µM (Fusarium proliferatum [17])	inhibition at 0.3 µM (Fusarium proliferatum [18])	inhibition at 0.3 µM (Fusarium oxysporum [19])	inhibition at 0.3 µM (Fusarium solani [20])	inhibition at 30 µM (Fusarium proliferatum [21])	Activity (Fusarium solani [22])	also measured
CO/C=C(/C(=O)OC)c1ccccc1Oc1cc(Oc2ccccc2C#N)ncn1 [AZOXYSTROBIN]	16.6%	40.7%	0%	Active	14.8%	77.2%	7.1%	15%	25.3%	32.3%	62.7%	22.7%	51.7%	32.9%	21.7%	0%	15.3%	11.7%	53%	–	Activity (Fusarium proliferatum [3]): Active; Activity (Fusarium solani [6]): Active
C/C=C1\NC(=O)[C@H](Cc2ccccc2)NC(=O)[C@@H](C(C)C)NC(=O)[C@@H]([C@@H](C)CC)NC(=O)[C@H](NC(=O)[C@H](NC(=O)[C@H](CCCNCc2ccncc2)NC(=O)[C@H]2CCCN2C(=O)[C@@H](NC(=O)[C@H](NC(=O)[C@H](NC(=O)[C@@H](NC(=O)CCCC(C)C)C(C)C)[C@H](C)O)C(C)C)C(C)C)[C@@H](C)CC)[C@@H](C)OC(=O)[C@H](C(C)C)NC1=O	–	–	–	Active	–	–	–	–	–	–	–	–	–	–	–	–	–	–	–	Active	Activity (Fusarium proliferatum [23]): Active
C/C=C1\NC(=O)[C@H](Cc2ccccc2)NC(=O)[C@@H](C(C)C)NC(=O)[C@@H]([C@@H](C)CC)NC(=O)[C@H](NC(=O)[C@H](NC(=O)[C@H](CCCN)NC(=O)[C@H]2CCCN2C(=O)[C@@H](NC(=O)[C@H](NC(=O)[C@H](NC(=O)[C@@H](NC(=O)CCCC(C)C)C(C)C)[C@H](C)OC(C)=O)C(C)C)C(C)C)[C@@H](C)CC)[C@@H](C)OC(=O)[C@H](C(C)C)NC1=O	0%	34.7%	0%	Active	0.3%	78.5%	0%	0%	0%	0%	80.9%	0%	96.7%	74.4%	0%	0.3%	0%	0%	70.8%	Active	IC50 [24]: 14.3 µM; MBC [24]: > 20 µM; MIC [24]: > 20 µM; inhibition at 16 µg/mL [25]: 94%; IC50 (Cryptococcus neoformans): 1.89 µM; MFC (Cryptococcus neoformans): 5 µM (≈ 7.6 µg/mL); MIC (Cryptococcus neoformans): 5 µM (≈ 7.6 µg/mL); IC50 (Aspergillus fumigatus): 3.38 µM; MFC (Aspergillus fumigatus): 10 µM (≈ 15.2 µg/mL); MIC (Aspergillus fumigatus): 10 µM (≈ 15.2 µg/mL); IC50 (Candida albicans): 3.28 µM; MFC (Candida albicans): 20 µM (≈ 30.4 µg/mL); MIC (Candida albicans): 10 µM (≈ 15.2 µg/mL); Activity (Fusarium proliferatum [23]): Active; MIC [26]: 15.4 µg/mL (≈ 10.1 µM)
C/C=C1\NC(=O)[C@H](Cc2ccccc2)NC(=O)[C@@H](C(C)C)NC(=O)[C@@H]([C@@H](C)CC)NC(=O)[C@H](NC(=O)[C@H](NC(=O)[C@H](CCCNC(=O)c2cc3ccc(N(CC)CC)cc3oc2=O)NC(=O)[C@H]2CCCN2C(=O)[C@@H](NC(=O)[C@H](NC(=O)[C@H](NC(=O)[C@@H](NC(=O)CCCC(C)C)C(C)C)[C@H](C)O)C(C)C)C(C)C)[C@@H](C)CC)[C@@H](C)OC(=O)[C@H](C(C)C)NC1=O	–	–	–	–	–	–	–	–	–	–	–	–	–	–	–	–	–	–	–	inactive	Activity (Fusarium oxysporum [27]): inactive; Activity (Fusarium proliferatum [23]): inactive; Activity (Fusarium proliferatum [28]): inactive
C/C=C(\NC(=O)[C@H](Cc1ccccc1)NC(=O)[C@H](NC(=O)[C@H](NC(=O)[C@H](NC(=O)[C@H](NC(=O)[C@H](CCCN)NC(=O)[C@H]1CCCN1C(=O)[C@@H](NC(=O)[C@H](NC(=O)[C@H](NC(=O)[C@@H](NC(=O)CCCC(C)C)C(C)C)[C@H](C)O)C(C)C)C(C)C)[C@@H](C)CC)[C@@H](C)O)[C@@H](C)CC)C(C)C)C(=O)N[C@H](C(=O)O)C(C)C	–	–	–	–	–	–	–	–	–	–	–	–	–	–	–	–	–	–	–	–	Activity (Escherichia coli): inactive; Activity (Staphylococcus aureus): inactive
CC(C)CCC[C@H]1CC(=O)N[C@H](Cc2c[nH]c3ccccc23)C(=O)N2CCC[C@H]2C(=O)N[C@@H](CCCNC(=N)N)C(=O)O1 [KAHALALIDE D]	–	–	–	–	–	–	–	–	–	–	–	–	–	–	–	–	–	–	–	–	IC50 [24]: > 33.6 µM; inhibition at 16 µg/mL [25]: 49%; IC50 (Cryptococcus neoformans): > 33.6 µM; IC50 (Aspergillus fumigatus): > 33.6 µM; Activity (Escherichia coli): inactive; Activity (Staphylococcus aureus): inactive; IC50 (Candida albicans): > 33.6 µM
C/C=C1\NC(=O)[C@H](Cc2ccccc2)NC(=O)[C@@H](C(C)C)NC(=O)[C@@H]([C@@H](C)CC)NC(=O)[C@H](NC(=O)[C@H](NC(=O)[C@H](CCCNCc2cccs2)NC(=O)[C@H]2CCCN2C(=O)[C@@H](NC(=O)[C@H](NC(=O)[C@H](NC(=O)[C@@H](NC(=O)CCCC(C)C)C(C)C)[C@H](C)O)C(C)C)C(C)C)[C@@H](C)CC)[C@@H](C)OC(=O)[C@H](C(C)C)NC1=O	–	–	–	–	–	–	–	–	–	–	–	–	–	–	–	–	–	–	–	Active	Activity (Fusarium oxysporum [27]): Active; Activity (Fusarium proliferatum [3]): Active
O=C1C2CC=CCC2C(=O)N1SC(Cl)(Cl)Cl (stereo unspecified) [CAPTAN]	0%	100%	6%	Active	0%	99.5%	0%	0%	5.1%	7.6%	90.7%	0.2%	47.9%	98.1%	12%	3%	0%	0%	100%	–	Activity (Fusarium proliferatum [3]): Active; Activity (Fusarium solani [6]): Active
C[C@@H]1[C@H](O)[C@@H](C)/C=C/C=C/C=C/C=C/C=C/C=C/C=C/[C@H](O[C@@H]2O[C@H](C)[C@@H](O)[C@H](N)[C@@H]2O)C[C@@H]2O[C@](O)(C[C@@H](O)C[C@@H](O)[C@H](O)CC[C@@H](O)C[C@@H](O)CC(=O)O[C@H]1C)C[C@H](O)[C@H]2C(=O)O [AMPHOTERICIN B]	0%	79%	0%	–	0%	99.7%	0%	0%	18.1%	12.5%	100%	0%	98.1%	87.1%	7.9%	0%	0%	0.1%	99.8%	Active	Activity (Fusarium oxysporum [27]): Active; IC50 (Cryptococcus neoformans): 0.79 µM; MFC (Cryptococcus neoformans): 0.06 µM (≈ 0.0554 µg/mL); MIC (Cryptococcus neoformans): 0.016 µM (≈ 0.0148 µg/mL); IC50 (Aspergillus fumigatus): 1.32 µM; MFC (Aspergillus fumigatus): 2.5 µM (≈ 2.31 µg/mL); MIC (Aspergillus fumigatus): 2.5 µM (≈ 2.31 µg/mL); IC50 (Candida albicans): 0.25 µM; MFC (Candida albicans): 1.25 µM (≈ 1.16 µg/mL); MIC (Candida albicans): 0.625 µM (≈ 0.578 µg/mL); Activity (Fusarium proliferatum [23]): Active
